# Compounds with a hit are over-represented: about 4.9% of the library has one in this group of screens.
# STAT1 blocker: inhibitors of IFN-gamma induced STAT1 signaling; NIH 3T3 STAT1-luciferase reporter, luminescence; inhibition, % at 5.5 µM; AID 920; actives 0.35% (n = 200,000);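 active means inhibition above a set limit, the mean inhibition across all tested compounds plus 3 SD, cut at about 34% in these data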;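 further: 0% = IFN-gamma with DMSO and 100% = IFN-gamma with 300 µM nifuroxazide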
# STAT3 inh: reduces IL-6 driven STAT3 reporter signal; inhibition, % at 5.5 µM; actives 0.89% (n = 190,000); U3A cells, IL-6 STAT3-luciferase reporter, luminescence; host cell line lacks STAT1;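 active means inhibition above the mean inhibition across all screened compounds plus 3 SD, cut at about 44% in these data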;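 further: 0% = DMSO only wells and 100% = 100 µM nifuroxazide control wells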
# STAT1 act: activators of IFN-gamma induced STAT1 signaling | AID 932 | activation (% of control), % at 5.5 µM | actives 2.6% (n = 200,000) | NIH 3T3 STAT1-luciferase reporter, luminescence; 100% = IFN-gamma alone, no compound;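 active means activation above the screen-wide mean activation plus 3 SD, cut at about 130% in these data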;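 further: raw ratio to IFN-gamma control signal so 100% means no change and 0% no light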
# APP 5'UTR act: activates APP 5'UTR luciferase reporter | SH-SY5Y APP 5'UTR luciferase reporter, luminescence; zero percent = DMSO vehicle wells | activation, % at 2 µM | actives 1% (n = 190,000) | AID 1276;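 active means activation above a set limit, based on mean plus 3 SD of controls, cut at about 140% in these data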
# NF-kB expr up: NF-kB expression increase, human neuronal cells; fold change at 12.5 µM; actives 1.6% (n = 190,000); AID 1239; NF-kB reporter expression; hits give high values; in the data active means fold change above about 3.3
# STAT3 activator: STAT3 signaling activation; U3A cells, IL-6 STAT3-luciferase reporter, luminescence; 100% = signal with IL-6 EC80 alone; activation (% of control), % at 5.6 µM; actives 0.91% (n = 190,000); AID 871;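 active means activation above the screen-wide mean of compound activation plus 3 SD, cut at about 130% in these data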;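 further: 0% = background luminescence of wells with medium and substrate only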
#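 Material: STAT3-luciferase reporter U3A cells. Controls: IL-6-treated wells, 100% activation. Read-out: % activation versus median of IL-6-stimulated wells. Probe or stimulus: IL-6 stimulus at 33 ng/mL final. Timing: compound 1 h, then IL-6 6 h at 37 °C. Signal: reporter luminescence signal.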
# * = called active by the depositor; . = no result shown.
SMILES,STAT1 blocker,STAT3 inh,STAT1 act,APP 5'UTR act,NF-kB expr up,STAT3 activator
COc1ccc(C(=O)/C=C/c2ccc(O)cc2)cc1,-8.5,.,106.6,12.3,3.57*,.
Cc1ccc(/C(N)=N/OC(=O)c2ccco2)cc1,6.2,30.7,94.3,162.0*,5.2*,76.7
Cc1ccc([N+](=O)[O-])cc1-c1ccc(/C=C(\C#N)c2[nH]nc(N)c2C#N)o1,-45.4,-12.9,140.4*,41.8,1.44,110.9
COc1cccc(C(=O)Nc2nc3ccccc3[nH]2)c1,43.5*,86.1*,60.0,150.1*,2.51,29.3
CC(C)NC(=O)C1(c2ccccc2)CC1(Cl)Cl (stereo not drawn),-4.1,-2.5,103.7,-8.3,1.19,104.9
COc1ccc(C(=O)/C=C2/c3ccccc3CC(C)(C)N2C)cc1OC,-9.8,-1.3,108.7,.,0.99,101.3
Cc1cnc(NC(=O)CCNC(=O)c2ccc([N+](=O)[O-])cc2)s1,-7.4,13.1,104.9,2.6,.,92.9
CCNc1ccc(S(=O)(=O)N(C)C)cc1NCC(=O)Nc1ccc(F)c(Cl)c1,11.5,-8.9,89.8,2.7,0.87,105.3
CCCn1cc(NC(=O)c2cc(-c3ccccc3)on2)cn1,-32.2,3.6,129.7*,0.2,3.63*,102.9
O=C(CSc1nnc(NC(=O)c2ccco2)s1)Nc1ccc2c(c1)OCCO2,0.8,3.9,98.4,16.0,0.98,102.9
Cc1cc(C)nc(SCc2ccc(F)cc2)n1,-6.9,4.7,105.3,-10.0,1.18,97.4
CC(C)COC(=O)c1ccc(NC(=O)C2C3CCC(C3)C2C(=O)O)cc1 (stereo not drawn),-47.0,-21.2,143.0*,64.7,0.93,122.3
c1cnc2c(OCc3nc4ccccc4[nH]3)cccc2c1,-48.5,-63.3,143.5*,.,2.73,156.1*
CCC(C)(C)c1nnc(NC(=O)c2cccc([N+](=O)[O-])c2)s1,-3.3,26.6,102.9,14.8,1.66,80.2
COc1ccc(/C=C2/CCc3ccccc3C2=O)cc1OC,2.4,16.4,97.9,100.8,3.43*,89.4
CCCCCC(=O)Nc1ccc(-c2csc(N)n2)cc1,-16.7,3.2,113.2,-0.8,.,101.7
Cc1cccc(-n2ncc3c(NCCCO)ncnc32)c1,-44.8,-15.7,140.6*,135.4*,3.29,121.0
CCOC(=O)c1cccc(NC(=O)Nc2ccc(OCC)cc2)c1,65.0*,52.9*,38.3,15.8,1.72,58.8
COc1ccc(C(=O)NNC(=O)Nc2ccc(Cl)cc2)cc1,-10.0,-6.8,106.0,9.2,1.18,109.8
CN(C)c1ccc(N/C=C/C(=O)c2ccccc2)cc1,44.8*,84.1*,58.6,125.0,2.01,33.1
O=C(Nc1nccs1)c1cc2c(s1)CCCCC2,70.4*,95.2*,35.2,37.1,1.38,20.9
O=C(OCC(=O)c1cccs1)c1ccccc1,-41.1,-4.0,140.2*,54.0,5.46*,109.1
O=C(COc1ccccc1-c1ccccc1)N/N=C/c1cccc2ccccc12,-9.1,-24.3,108.2,-95.2,4.14*,129.2
O=C1c2ccccc2C(=O)C12OC2c1ccc(Cl)cc1Cl (stereo not drawn),-0.6,0.2,100.5,-24.8,4.06*,100.5
COc1ccc(-c2coc3cc(OC)cc(O)c3c2=O)cc1,-48.1,-1.3,143.0*,154.9*,5.52*,102.2
SMILES,STAT1 blocker,STAT3 inh,STAT1 act,APP 5'UTR act,NF-kB expr up,STAT3 activator
CC(=O)OCC(=O)N1N=C(c2ccc3ccccc3c2)CC1c1ccccc1 (stereo not drawn),-45.8,9.7,138.8*,55.4,1.52,96.3
COc1ccc(-c2coc3cc(OC)cc(OC)c3c2=O)cc1,-31.7,.,127.6,26.9,1.76,.
Cc1noc(C)c1COc1cccc(C(=O)OC(C)C(=O)Nc2c(C)n(C)n(-c3ccccc3)c2=O)c1 (stereo not drawn),2.9,6.4,95.5,-13.4,1.05,99.3
CSc1ccc(CN2CCN(C3CCCC3)C(CCO)C2)cc1 (stereo not drawn),-0.6,13.6,99.1,-14.3,1.07,91.8
Cc1cccc(-n2c(SCc3ccc(C#N)cc3)nnc2-c2c[nH]c3ccccc23)c1,7.0,0.8,93.8,9.7,1.08,97.2
Cc1cccc(NC(=O)c2sc(C)nc2C)c1,-6.6,2.4,106.1,32.7,1.83,101.1
CCOc1nc(C)ccc1-c1noc(-c2ccncc2)n1,-8.3,1.5,107.6,23.7,1.28,102.4

# Compound activity (PubChem)
